Measured values taken from ChEMBL document CHEMBL1649572, “Synergistic interaction between silver nanoparticles and membrane-permeabilizing antimicrobial peptides” (Antimicrob Agents Chemother, 2009).
Converted amounts (≈) assume the structure as drawn. Square brackets hold non-standard residues; d marks the D form. Peptide text beside a SMILES is read from it. * marks the point of attachment. Orn = NCCC[C@H](N)C(=O)O; NHCH2CH2OH = OCCN*; For = O=C*

What was measured:
[1] = Toxicity in human erythrocytes assessed as hemolysis by serial dilution method
Escherichia coli [2] = assay: microbe, parasite or virus in culture; type: functional; conditions: DSM 498
Enterobacter helveticus [3] = assay: microbe, parasite or virus in culture; type: functional; conditions: Franconibacter helveticus, DSM 18396
Bacillus subtilis [4] = assay: Antibacterial activity against Bacillus subtilis DSM 347 in presence of silver nitrate; type: functional
How it was run: (§1)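 Two-dimensional (checkerboard) microdilution: AgNO3 or carbon-matrix-stabilized silver nanoparticles (mean diameter 25 nm) crossed with a membrane-active antimicrobial peptide, in salt-free Luria/Miller bouillon. Nanoparticles dissolved in 8 mM Tris/HCl pH 7.6 with 150 mM NaCl. MICs taken alone and in combination; FIC index = MIC(A with B)/MIC(A alone) + MIC(B with A)/MIC(B alone). <0.5 synergy, 0.5–2.0 additive, >2.0 antagonism.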

Pseudomonas fluorescens [5] = assay: Antibacterial activity against Pseudomonas fluorescens DSM 50090 in presence of silver nanoparticles; type: functional; how it was run: as §1
Proteus myxofaciens [6] = assay: microbe, parasite or virus in culture; type: functional; conditions: DSM 4482
Pseudomonas fluorescens [7] = assay: Antibacterial activity against Pseudomonas fluorescens DSM 50090 in presence of silver nitrate; type: functional; how it was run: as §1
Escherichia coli [8] = assay: Antibacterial activity against Escherichia coli DSM 498 in presence of silver nitrate; type: functional; how it was run: as §1
Escherichia coli [9] = assay: Antibacterial activity against Escherichia coli DSM 498 in presence of silver nanoparticles; type: functional; how it was run: as §1
Pseudomonas fluorescens [10] = assay: microbe, parasite or virus in culture; type: functional; conditions: DSM 50090
[11] = system: Acinetobacter calcoaceticus; assay: microbe, parasite or virus in culture; type: functional; conditions: DSM 586
Bacillus subtilis [12] = assay: Antibacterial activity against Bacillus subtilis DSM 347 in presence of silver nanoparticles; type: functional; how it was run: as §1
Bacillus subtilis [13] = assay: microbe, parasite or virus in culture; type: functional; conditions: DSM 347
Kocuria rhizophila [14] = assay: microbe, parasite or virus in culture; type: functional; conditions: DSM 348
Kocuria rhizophila [15] = assay: Antibacterial activity against Kocuria rhizophila DSM 348 in presence of silver nanoparticles; type: functional; how it was run: as §1
Kocuria rhizophila [16] = assay: Antibacterial activity against Kocuria rhizophila DSM 348 in presence of silver nitrate; type: functional; how it was run: as §1
Micrococcus luteus [17] = assay: microbe, parasite or virus in culture; type: functional; conditions: DSM 1790
Aeromonas bestiarum [18] = assay: microbe, parasite or virus in culture; type: functional; conditions: DSM 13956
Micrococcus luteus [19] = assay: Antibacterial activity against Micrococcus luteus DSM 1790 in presence of silver nitrate; type: functional; how it was run: as §1
Micrococcus luteus [20] = assay: Antibacterial activity against Micrococcus luteus DSM 1790 in presence of silver nanoparticles; type: functional; how it was run: as §1
Proteus myxofaciens [21] = assay: Antibacterial activity against Proteus myxofaciens DSM 4482 in presence of silver nanoparticles; type: functional; how it was run: as §1
Enterobacter helveticus [22] = assay: Antibacterial activity against Enterobacter helveticus DSM 18396 in presence of silver nanoparticles; type: functional, Franconibacter helveticus; how it was run: as §1
[23] = system: Acinetobacter calcoaceticus; assay: Antibacterial activity against Acinetobacter calcoaceticus DSM 586 in presence of silver nitrate; type: functional; how it was run: as §1
Aeromonas bestiarum [24] = assay: Antibacterial activity against Aeromonas bestiarum DSM 13956 in presence of silver nanoparticles; type: functional; how it was run: as §1
Proteus myxofaciens [25] = assay: Antibacterial activity against Proteus myxofaciens DSM 4482 in presence of silver nitrate; type: functional; how it was run: as §1
Enterobacter helveticus [26] = assay: Antibacterial activity against Enterobacter helveticus DSM 18396 in presence of silver nitrate; type: functional, Franconibacter helveticus; how it was run: as §1
Aeromonas bestiarum [27] = assay: Antibacterial activity against Aeromonas bestiarum DSM 13956 in presence of silver nitrate; type: functional; how it was run: as §1
[28] = system: Acinetobacter calcoaceticus; conditions: DSM 586
Pseudomonas fluorescens [29] = conditions: DSM 50090
Enterobacter helveticus [30] = conditions: Franconibacter helveticus; DSM 18396
Aeromonas bestiarum [31] = conditions: DSM 13956
Micrococcus luteus [32] = conditions: DSM 1790
Bacillus subtilis [33] = conditions: DSM 347
Escherichia coli [34] = conditions: DSM 498
Kocuria rhizophila [35] = conditions: DSM 348
Proteus myxofaciens [36] = conditions: DSM 4482

Row | Compound | HC50 ([1]; human erythrocytes) | MIC (Escherichia coli [2]) | MIC (Enterobacter helveticus [3]) | fractional inhibitory concentration index (FICI) (Bacillus subtilis [4]) | fractional inhibitory concentration index (FICI) (Pseudomonas fluorescens [5]) | MIC (Proteus myxofaciens [6]) | fractional inhibitory concentration index (FICI) (Escherichia coli [8]) | fractional inhibitory concentration index (FICI) (Escherichia coli [9]) | MIC (Pseudomonas fluorescens [10]) | MIC [11] | fractional inhibitory concentration index (FICI) (Bacillus subtilis [12]) | MIC (Bacillus subtilis [13]) | MIC (Kocuria rhizophila [14]) | fractional inhibitory concentration index (FICI) (Kocuria rhizophila [15]) | fractional inhibitory concentration index (FICI) (Kocuria rhizophila [16]) | MIC (Micrococcus luteus [17]) | MIC (Aeromonas bestiarum [18]) | fractional inhibitory concentration index (FICI) (Micrococcus luteus [19]) | fractional inhibitory concentration index (FICI) (Micrococcus luteus [20]) | fractional inhibitory concentration index (FICI) [23] | further results
1 | CC(=O)NC(C)(C)C(=O)N1CCC[C@H]1C(=O)NC(C)(C)C(=O)N[C@@H](C)C(=O)NC(C)(C)C(=O)N[C@@H](C)C(=O)N[C@@H](CCC(N)=O)C(=O)NC(C)(C)C(=O)N[C@H](C(=O)NC(C)(C)C(=O)NCC(=O)N[C@@H](CC(C)C)C(=O)NC(C)(C)C(=O)N1CCC[C@H]1C(=O)N[C@H](C(=O)NC(C)(C)C(=O)NC(C)(C)C(=O)N[C@@H](CCC(=O)O)C(=O)N[C@@H](CCC(N)=O)C(=O)N[C@H](CO)Cc1ccccc1)C(C)C)C(C)C [ALAMETHICIN] | 17.9 µg/mL | 256 µg/mL (≈ 130 µM) | 256 µg/mL (≈ 130 µM) | 1 | 1 | 256 µg/mL (≈ 130 µM) | 0.5 | 0.5 | 128 µg/mL (≈ 65.2 µM) | 256 µg/mL (≈ 130 µM) | 0.88 | 8 µg/mL (≈ 4.07 µM) | 8 µg/mL (≈ 4.07 µM) | 1 | 1 | 8 µg/mL (≈ 4.07 µM) | 256 µg/mL (≈ 130 µM) |  |  |  | fractional inhibitory concentration index (FICI) (Pseudomonas fluorescens [7]): 1
2 | CC(C)C[C@@H](NC(=O)[C@H](C)NC(=O)CNC(=O)[C@@H](NC=O)C(C)C)C(=O)N[C@@H](C)C(=O)N[C@@H](C(=O)N[C@H](C(=O)N[C@@H](C(=O)N[C@@H](Cc1c[nH]c2ccccc12)C(=O)N[C@H](CC(C)C)C(=O)N[C@@H](Cc1c[nH]c2ccccc12)C(=O)N[C@H](CC(C)C)C(=O)N[C@@H](Cc1c[nH]c2ccccc12)C(=O)N[C@H](CC(C)C)C(=O)N[C@@H](Cc1c[nH]c2ccccc12)C(=O)NCCO)C(C)C)C(C)C)C(C)C [GRAMICIDIN A] (For-VGA[dL]A[dV]V[dV]W[dL]W[dL]W[dL]W-NHCH2CH2OH) | 2.3 µg/mL | > 128 µg/mL | > 128 µg/mL | 0.42 |  | > 128 µg/mL |  |  | > 128 µg/mL | > 128 µg/mL | 0.94 | 1 µg/mL (≈ 0.531 µM) | 1 µg/mL (≈ 0.531 µM) | 1.04 | 0.79 | 1 µg/mL (≈ 0.531 µM) | > 128 µg/mL | 0.88 | 1.04 |  | 
3 | CC(C)C[C@@H]1NC(=O)[C@H](CCCN)NC(=O)[C@H](C(C)C)NC(=O)[C@@H]2CCCN2C(=O)[C@@H](Cc2ccccc2)NC(=O)[C@H](CC(C)C)NC(=O)[C@H](CCCN)NC(=O)[C@H](C(C)C)NC(=O)[C@@H]2CCCN2C(=O)[C@@H](Cc2ccccc2)NC1=O [GRAMICIDIN S] (cyclo(L[dF]PV[Orn]L[dF]PV[Orn])) | 10.1 µg/mL | 8 µg/mL (≈ 7.01 µM) | 4 µg/mL (≈ 3.5 µM) | 0.73 | 0.48 | 16 µg/mL (≈ 14 µM) | 0.83 | 0.56 | 16 µg/mL (≈ 14 µM) | 16 µg/mL (≈ 14 µM) | 0.77 | 2 µg/mL (≈ 1.75 µM) | 4 µg/mL (≈ 3.5 µM) | 0.83 | 0.92 | 2 µg/mL (≈ 1.75 µM) | 32 µg/mL (≈ 28 µM) | 0.92 | 1.25 | 0.77 | fractional inhibitory concentration index (FICI) (Proteus myxofaciens [21]): 0.38; fractional inhibitory concentration index (FICI) (Enterobacter helveticus [22]): 0.44; fractional inhibitory concentration index (FICI) (Aeromonas bestiarum [24]): 0.63; fractional inhibitory concentration index (FICI) (Pseudomonas fluorescens [7]): 0.67; fractional inhibitory concentration index (FICI) (Proteus myxofaciens [25]): 0.63; fractional inhibitory concentration index (FICI) (Enterobacter helveticus [26]): 0.32; fractional inhibitory concentration index (FICI) (Aeromonas bestiarum [27]): 0.53
4 | H-GIGKFLHSAKKFGKAFVGEIMNS-OH [MAGAININ 2] | 202 µg/mL | 16 µg/mL | 8 µg/mL | 0.69 |  | > 256 µg/mL | 1 | 0.86 | > 256 µg/mL | 16 µg/mL | 0.67 | 16 µg/mL | 16 µg/mL | 0.96 | 0.67 | 16 µg/mL | > 256 µg/mL | 1.02 | 1.04 | 0.79 | fractional inhibitory concentration index (FICI) (Enterobacter helveticus [22]): 0.59; fractional inhibitory concentration index (FICI) (Enterobacter helveticus [26]): 0.71
5 | H-GMASKAGAIAGKIAKVALKAL-NH2 | 165 µg/mL | 8 µg/mL | 8 µg/mL | 0.92 |  | > 256 µg/mL | 0.67 | 1 | > 256 µg/mL | 8 µg/mL | 0.71 | 8 µg/mL | 8 µg/mL | 1.01 | 1.08 | 4 µg/mL | > 256 µg/mL | 0.71 | 1 | 1.08 | fractional inhibitory concentration index (FICI) (Enterobacter helveticus [22]): 0.57; fractional inhibitory concentration index (FICI) (Enterobacter helveticus [26]): 0.71
6 | POLYMYXIN B [listing 1 of 2 here] |  |  |  |  |  |  |  |  |  |  |  |  |  |  |  |  |  |  |  |  | HC50 ([1]; erythrocyte): 210.7 µg/mL
7 | POLYMYXIN B [listing 2 of 2 here] |  |  |  | 0.59 | 0.27 |  | 0.38 | 0.38 |  |  | 0.96 |  |  | 0.61 | 0.83 |  |  | 0.58 | 0.96 | 0.83 | MIC [28]: 1 µg/mL; fractional inhibitory concentration index (FICI) (Proteus myxofaciens [21]): 0.23; MIC (Pseudomonas fluorescens [29]): 128 µg/mL; MIC (Enterobacter helveticus [30]): 1 µg/mL; fractional inhibitory concentration index (FICI) (Enterobacter helveticus [22]; Franconibacter helveticus): 0.38; MIC (Aeromonas bestiarum [31]): 16 µg/mL; MIC (Micrococcus luteus [32]): 4 µg/mL; MIC (Bacillus subtilis [33]): 8 µg/mL; MIC (Escherichia coli [34]): 1 µg/mL; fractional inhibitory concentration index (FICI) (Aeromonas bestiarum [24]): 0.39; fractional inhibitory concentration index (FICI) (Pseudomonas fluorescens [7]): 0.56; fractional inhibitory concentration index (FICI) (Proteus myxofaciens [25]): 0.23; MIC (Kocuria rhizophila [35]): 16 µg/mL; fractional inhibitory concentration index (FICI) (Enterobacter helveticus [26]; Franconibacter helveticus): 0.29; MIC (Proteus myxofaciens [36]): 16 µg/mL; fractional inhibitory concentration index (FICI) (Aeromonas bestiarum [27]): 0.5
